Measured values: PubChem BioAssay
Records with an inconclusive call do not appear.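 The calls were made as follows, unless noted: active = inhibition over a set limit, the all-compound mean plus 3 SD, in both replicate runs; inconclusive = over that limit in just one replicate run; inactive = at or under that limit in both runs.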

Tests used:
[1] = S. cerevisiae growth inhibition in permissive medium (OD615), pilot counter-assay for S. cerevisiae lifespan shortening project, permissive growth control (AID 705;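 active = growth inhibition above 25% in both replicates, a cutoff set 3 SD above the mean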); settings: OD615, 24 h, at 10 µM, active compounds read high
How it was run: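 Test system: Saccharomyces cerevisiae strain carrying genetically modified DeaD replicative-lifespan system; buffer or medium: SC raffinose/galactose permissive medium; dosing: one dose 10 µM, DMSO 0.25% final; times: 24 h exposure, 30 °C; measured by: OD at 615 nm; read-out basis: growth inhibition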

[2] = S. cerevisiae growth inhibition in restrictive medium, OD615, pilot screen, restrictive growth control, yeast lifespan reduction project (AID 706;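 active = growth inhibition above a set limit, 3 SD over mean compound inhibition, in both replicates, cut at about 43% in these data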;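 also: modified DeaD lifespan yeast strain shifted to restrictive glucose medium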); settings: OD615, 48 h, at 10 µM, active compounds read high
How it was run: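 material = engineered S. cerevisiae DeaD strain | buffer or medium = glucose-based CSMM-D restrictive medium | dosing = one concentration, 10 µM final, 0.25% DMSO | schedule = 4 h pre-growth plus 48 h compound exposure, 30 °C | detection = OD615 absorbance reading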

[3] = doxorubicin toxicity protection in MRP-1 cells – H69AR cells, CellTiter-Glo, duplicate, MRP-1 activator project, pilot screen (AID 807;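 active = viability increase at or above a cutoff of the median across tested compounds plus 3 SD, cut at about 8.5% in these data, passing the limit was not always enough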;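 also: compound pretreatment 18-22 h then 72 h combined with doxorubicin; 0% = doxorubicin alone and 100% = vehicle without doxorubicin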); settings: H69AR viability with doxorubicin, CellTiter-Glo luminescence; at 10 µM; active compounds read high
[4] = viability of HCT116 without oncogenic beta-catenin – human colon tumor cells, pilot screen (AID 823;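 active = cell viability at or below a set limit in both duplicate runs, the limit being the all-compound median minus 4 SD, cut at about 23% in these data, passing the limit was not always enough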;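 also: 0% = wells killed by 20 µM Hyamine and 100% = untreated DMSO cell wells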); settings: HCT116 beta-catenin knockout viability, CellTiter-Glo, 60 h; at 10 µM; active compounds read low
[5] = viability of PTEN-null HCT116 cells – cell-based, HCT116 clonal line, CellTiter-Glo, pilot screen (AID 824;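 active = viability at or below 27.92% in each of two runs, the all-compound median minus 4 SD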;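 also: 0% = 20 µM Hyamine control and 100% = vehicle cell control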); settings: HCT116 PTEN-deleted viability, 60 h, at 10 µM, active compounds read low
[6] = RAM pathway blockade in budding yeast – dse1pr::URA3 reporter, 5-FOA selection, pilot screen (AID 869);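 also: 0% = DMSO wells with no growth and 100% = 10 µM 1-NA-PP1 with full growth; RAM network block rescues cells from 5-FOA so hits raise OD615 growth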; settings: S. cerevisiae dse1pr::URA3 5-FOA growth, OD615, 2 d; at 10 µM; active compounds read high; strain carries analog-sensitive mutant Cbk1 kinase
[7] = RAM signaling pathway blockade in yeast – S. cerevisiae, Pdr1DBD-CYC8 efflux-inhibited sensitized strain, primary screen (AID 1298;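 active = RAM network inhibition above 8.4% in each of two replicates, 3 SD over the compound average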;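 also: 0% = DMSO untreated cells without growth and 100% = 10 µM 1-NA-PP1 full growth; higher means more yeast growth rescued from 5-FOA killing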); settings: S. cerevisiae cbk1-as DSE1-URA3 strain, 5-FOA growth OD615, 2 d; at 50 µM; active compounds read high

Cc1cc2cc(CNC(=O)c3ccc(Br)o3)ccc2n1C
inactive: growth inhibition [1] -9.25% | growth inhibition [2] -10.3% | viability increase [3] -2.79% | viability [4] 94.2% | viability [5] 92.1% | inhibition [6] 1.93% | RAM network inhibition [7] 9.25%

CCOC(=O)c1ccc(S(=O)(=O)N2CCN(CCC#N)CC2)cc1
inactive: growth inhibition [1] -7.13% | growth inhibition [2] 0.63% | viability increase [3] 1.42% | viability [4] 102% | viability [5] 99.4% | inhibition [6] 0.195% | RAM network inhibition [7] 0.21%

Cc1cccc(NC(=O)CSc2nnc(-c3ccccc3)n2N)c1C
inactive: growth inhibition [1] -9.02% | growth inhibition [2] -15.1% | viability increase [3] -2.08% | viability [4] 94.4% | viability [5] 90.2% | inhibition [6] 1.85% | RAM network inhibition [7] 0.16%

COc1ccccc1C1CC(=O)NC(SCC(=O)Nc2ccccc2)=C1C#N (stereo unspecified)
inactive: growth inhibition [1] 4.78% | growth inhibition [2] -11.8% | viability increase [3] 1.09% | viability [4] 93.2% | viability [5] 88.2% | inhibition [6] 3.57% | RAM network inhibition [7] 1.38%

O=C(Cn1nc(Cc2cccnc2)c2ccccc2c1=O)N1CCN(C(=O)c2ccco2)CC1
inactive: growth inhibition [1] 4.07% | growth inhibition [2] 0.805% | viability increase [3] -0.74% | viability [4] 104% | viability [5] 104% | inhibition [6] 0.64% | RAM network inhibition [7] 2.7%

CC(=O)NC(C)(C)C1CC=C(C)/C(=N\O)C1 (stereo unspecified)
inactive: growth inhibition [1] -3.7% | growth inhibition [2] -1.12% | viability increase [3] -0.02% | viability [4] 104% | viability [5] 101% | inhibition [6] 1.36% | RAM network inhibition [7] -0.78%

C=CCOC(=O)C1CC=CCC1C(=O)Oc1ccc(F)cc1F (stereo unspecified)
inactive: growth inhibition [1] -18.3% | growth inhibition [2] -15.3% | viability increase [3] -1.32% | viability [4] 100% | viability [5] 94% | inhibition [6] 2.56% | RAM network inhibition [7] 1.82%

O=C(c1ccco1)N1CCN(c2nc3ccsc3c(=O)s2)CC1
inactive: growth inhibition [1] -0.135% | growth inhibition [2] 6.59% | viability increase [3] -3.19% | viability [4] 97.1% | viability [5] 94.3% | inhibition [6] 2.1% | RAM network inhibition [7] 5.38%

CCOC(=O)Cc1csc(NC(NC(=O)CC)(C(F)(F)F)C(F)(F)F)n1
inactive: growth inhibition [1] 0.765% | growth inhibition [2] -2.19% | viability increase [3] -0.75% | viability [4] 99.6% | viability [5] 96.7% | inhibition [6] 3.13% | RAM network inhibition [7] 6.43%

Cn1cnnc1SCCC(=O)Nc1ccccc1
inactive: growth inhibition [1] 6.46% | growth inhibition [2] 0.795% | viability increase [3] -1.01% | viability [4] 101% | viability [5] 99.5% | inhibition [6] 1.14% | RAM network inhibition [7] 2.5%

CC1CCN(CC(O)COc2cccc(F)c2)CC1 (stereo unspecified)
inactive: growth inhibition [1] -14.2% | growth inhibition [2] -6.4% | viability increase [3] -0.94% | viability [4] 96.7% | viability [5] 92.2% | inhibition [6] -0.65% | RAM network inhibition [7] 0.62%

COC(=O)c1ccccc1NC(=O)Cn1cc2c(n1)CCC(C)C2 (stereo unspecified)
inactive: growth inhibition [1] 0.34% | growth inhibition [2] -0.81% | viability increase [3] -0.23% | viability [4] 92.9% | viability [5] 87.9% | inhibition [6] 1.79% | RAM network inhibition [7] 3.66%

COc1ccc(N2C(=O)CCC(C(=O)N3CCC(C(N)=O)CC3)C2c2ccc(F)cc2)cc1 (stereo unspecified)
inactive: growth inhibition [1] -5.89% | growth inhibition [2] -16.2% | viability increase [3] -0.33% | viability [4] 99.6% | viability [5] 102% | inhibition [6] 1.6% | RAM network inhibition [7] 3.66%

CC(=O)Nc1nc2c(F)cccc2s1
inactive: growth inhibition [1] -14.9% | growth inhibition [2] -3% | viability increase [3] -2.43% | viability [4] 96.5% | viability [5] 91.2% | inhibition [6] 1.6% | RAM network inhibition [7] 7.94%

CN(C)C(=O)CSc1nnc(-c2cccnc2)n1-c1ccccc1
inactive: growth inhibition [1] -5.85% | growth inhibition [2] -5.54% | viability increase [3] -0.98% | viability [4] 98.6% | viability [5] 95.1% | inhibition [6] 1.36% | RAM network inhibition [7] 2.91%

Cc1nn(C)c(C)c1S(=O)(=O)N(CC(=O)NCCN1CCOCC1)c1ccc(C(C)C)cc1
inactive: growth inhibition [1] -13.5% | growth inhibition [2] -11.8% | viability increase [3] -1.69% | viability [4] 102% | viability [5] 101% | inhibition [6] 1.83% | RAM network inhibition [7] 2.73%

CCO/C(C)=C1\C(=O)N(CC)c2ccccc21
inactive: growth inhibition [1] -9.62% | growth inhibition [2] -5.21% | viability increase [3] -1.57% | viability [4] 96.7% | viability [5] 97.2% | inhibition [6] -0.745% | RAM network inhibition [7] 2.08%

O=C(NC1CCCc2ccccc21)C1CCN(C(=O)c2sccc2-n2cccc2)CC1 (stereo unspecified)
inactive: growth inhibition [1] -5.99% | growth inhibition [2] -8.89% | viability increase [3] -4.24% | viability [4] 84.7% | viability [5] 78.7% | inhibition [6] -0.305% | RAM network inhibition [7] 4.28%
